The list is not random: actives were taken first. Their share in the collection is about 2%.
HGIII-sPLA2 inh = human group III sPLA2 inhibitors, primary screen, biochemical, QFRET, BODIPY PC-A2 liposome substrate; Group 3 secretory phospholipase A2 (Homo sapiens), Q9NZ20; QFRET BODIPY PC-A2 liposome hydrolysis, fluorescence; inhibition, % at 12.2 µM; 370,000 tested, 0.56% active; AID 743126, 2013;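 active means inhibition above mean plus 3 SD of compounds lying within the high and low control bounds, cut at about 19% in these data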;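 further: 0% = median of test compound wells and 100% = no enzyme DMSO wells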
Target sequence (Q9NZ20 whole entry, looked up): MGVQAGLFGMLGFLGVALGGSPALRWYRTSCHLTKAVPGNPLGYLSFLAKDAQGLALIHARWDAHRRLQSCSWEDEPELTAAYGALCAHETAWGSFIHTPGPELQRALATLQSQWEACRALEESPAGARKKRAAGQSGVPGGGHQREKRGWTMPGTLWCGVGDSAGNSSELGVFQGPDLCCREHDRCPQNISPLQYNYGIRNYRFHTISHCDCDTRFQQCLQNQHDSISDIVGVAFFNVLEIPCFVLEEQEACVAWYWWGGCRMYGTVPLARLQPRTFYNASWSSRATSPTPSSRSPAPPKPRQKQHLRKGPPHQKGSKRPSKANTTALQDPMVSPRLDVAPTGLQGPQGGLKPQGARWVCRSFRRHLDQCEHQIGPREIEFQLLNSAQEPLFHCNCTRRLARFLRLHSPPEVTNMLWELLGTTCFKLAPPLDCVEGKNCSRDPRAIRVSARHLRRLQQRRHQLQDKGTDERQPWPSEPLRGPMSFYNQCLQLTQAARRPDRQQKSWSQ
NSD2 HMT inh = NSD2 histone methyltransferase inhibitors, primary screen, biochemical, AlphaScreen, single concentration, set 2; Histone-lysine N-methyltransferase NSD2 (Homo sapiens), O96028; NSD2 peptide methylation, 120 min; inhibition, % at 12.5 µM; 310,000 tested, 0.54% active; AID 743445, 2014; in the data active means inhibition above about 50%
SR-BI HDL uptake = inhibitors of SR-BI mediated HDL lipid uptake, primary screen, ldlA[mSR-BI] cells, fluorescence, single point; Scavenger receptor class B member 1 (Mus musculus), Q61009; ldlA[mSR-BI] CHO cells, DiI-HDL uptake fluorescence, 3 h; inhibition, % at 12.5 µM; 320,000 tested, 0.96% active;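 active means mean replicate inhibition of at least 70% and a set share of replicates each scoring 70 or more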;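 further: 0% = median of neutral control wells and 100% = median of positive control wells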
Xi reactivation = activators of inactive X chromosome reactivation, primary screen, imaging, XiGFP fibroblasts, GFP high-content imaging, set 2; XiGFP mouse fibroblasts, % GFP-positive cells imaging, 3 d; cells co-treated with 5-aza-dC sensitizer; scaled so ellipticine positive control = 100%; activation, % at 7.58 µM; 360,000 tested, 0.055% active;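 active means mean normalized replicate activation at least 10% and every replicate at or above 10%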;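 further: 0% = median of on-plate neutral control wells and 100% = ellipticine 6 µM median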
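Schedule: 3 d treatment, 15 min room-temperature fixation; system: 68-5-11 XiGFP fibroblast line; buffer or medium: DMEM plus 5-aza-dC sensitizer; control set: ellipticine 6 µM positive control; compound: one concentration, pinned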
SR-BI uptake up = activators of SR-BI mediated DiI-HDL uptake, primary screen, ldlA[mSR-BI] CHO cells, DiI fluorescence | 3 h; 100 = double the neutral-control signal | 320,000 tested, 0.096% active | activation, % at 12.5 µM | AID 504775, 2011;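 active means mean replicate activation of at least 60% and every replicate at or above 60%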;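 further: 0% = median plate neutral-control signal and 100% = twice that signal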
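system = CHO ldlA[mSR-BI] cells, LDL receptor-null, SR-BI overexpressing | medium = Ham's F12 with 0.5% BSA, HEPES 25 mM, pH 7.4 | probe or stimulus = DiI-HDL 10 µg/mL | compound dosing = single-point compound dose | incubation = compound exposure 3 h, 37 °C | technique = DiI fluorescence, bottom read | read-out = cell-associated DiI fluorescence as measure of HDL uptake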
ARNT-TACC3 inh = disruptors of ARNT/TACC3 protein interaction, primary screen, biochemical, AlphaScreen, single concentration; 390,000 tested, 0.66% active; inhibition, % at 9.99 µM; Transforming acidic coiled-coil-containing protein 3 (Homo sapiens), Q9Y6A5; AID 623870, 2012; AlphaScreen His-ARNT PAS-B/GST-TACC3 binding, luminescence; TACC3 fragment carries E629A point mutation;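 active means mean inhibition of replicates at least 50% and at least half of replicates each reaching 50%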;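 further: 0% = complete ARNT plus TACC3 wells and 100% = ARNT alone without TACC3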
hGIII sPLA2 conf = human group III sPLA2 inhibitors, confirmation, biochemical, QFRET, triplicate | shares compounds with HGIII-sPLA2 inh | recombinant hGIII-sPLA2, BODIPY PC-A2 QFRET fluorescence | inhibition, % at 12.2 µM | 2,000 tested, 34% active | AID 743280, 2014;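 active means mean inhibition across triplicates above the hit cutoff set in the earlier primary screen, cut at about 19% in these data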;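 further: 0% = enzyme with DMSO and 100% = DMSO wells lacking enzyme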
BODIPY interf = 535nm fluorescence optical interference, confirmation, artefact control for HGIII-sPLA2 inhibitor project, biochemical, QFRET; shares compounds with HGIII-sPLA2 inh; BODIPY FL product fluorescence interference; inhibition, % at 12.2 µM; 2,000 tested, 8.5% active; AID 743282, 2014;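 active means average inhibition above the solvent-only control mean plus 3 SD, cut at about 6% in these data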;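 further: 0% = DMSO with substrate plus product and 100% = DMSO with substrate alone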
BODIPY interf DR = 535nm fluorescence optical interference, dose response, artefact control for HGIII-sPLA2 inhibitor project, biochemical, QFRET; AID 743455, 2014; 240 tested, under 10 active; BODIPY FL product fluorescence interference, cell-free; shares compounds with HGIII-sPLA2 inh; IC50, µM;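 active means IC50 at or below 10 µM; inactive means IC50 above 10 µM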
* = called active by the depositor; . = not tested or not shown.

SMILES	HGIII-sPLA2 inh	NSD2 HMT inh	SR-BI HDL uptake	Xi reactivation	SR-BI uptake up	ARNT-TACC3 inh	hGIII sPLA2 conf	BODIPY interf	others
CC(NC(=O)/C(C#N)=C/c1cccs1)c1ccccc1 (configuration not stated)	1	1	5	0	-5	2	.	.
Cc1ccccc1NC(=S)NC(=O)c1cncc(Br)c1	23*	1	59	3	-59	0	7	2
O=C(CNC(=O)c1ccco1)Nc1ccc(N2CCCCCC2)cc1	22*	1	-9	0	9	0	12	0
CC(C)C#Cc1ccc2c(c1)O[C@H](CN(C)C(=O)NC(C)C)[C@H](C)CN([C@H](C)CO)S2(=O)=O	.	.	.	0	.	-7	.	.
CCCOc1ccc(C(=O)NNC(=S)NC(=O)c2ccco2)cc1	31*	1	-14	0	14	5	34*	-8	BODIPY interf DR=>122
O=C1c2ccccc2C(=O)N1c1cccc2cccnc12	22*	0	-19	0	19	1	-2	-6
CN(C)CCCCOc1ccc(Br)cc1Cl	-2	.	-7	0	7	-2	.	.
CC1Cc2ccccc2N1C(=O)Cn1c(=O)oc2cc(S(=O)(=O)NC3CCCC3)ccc21 (configuration not stated)	-17	.	.	0	.	-7	.	.
COCCCNC(=O)CN(Cc1ccc(Cl)cc1)S(C)(=O)=O	21*	-1	-26	.	26	1	6	-7
CCCn1c(=O)c2ccccc2n2c(SCCOc3ccc(OC)cc3)nnc12	13	18	-16	.	16	-2	.	.
Cc1ccc(NC(=O)CN2CCCC2)cc1	79*	6	-32	0	32	-3	6	-4
COc1ccccc1NC(=O)c1ccc(SCC(=O)NCc2ccccc2Cl)c([N+](=O)[O-])c1	21*	-3	58	0	-58	-17	8	-2
CCCN1CCCc2ccccc21	11	3	9	.	-9	7	.	.
COc1cc(/C=N/Nc2nncn2N)ccc1OCc1c(C)no[n+]1[O-]	-7	.	.	0	.	6	.	.
CC(C)(C)[S@@](=O)N1Cc2cc(C(=O)N3CCc4ccccc4C3)nc(-c3cccc(-c4cccnc4)c3)c2[C@H]1CCO	.	.	.	0	.	24	.	.
COc1ccc(C(C)(C)C)cc1NC(=S)NCCN1CCOCC1	20*	3	-24	.	24	0	12	-6
CCCn1c(NC(=S)Nc2ccccc2)nc2ccccc21	37*	-1	.	0	.	21	48*	6	BODIPY interf DR=>122
Cc1cc(C)c2nc(NNC(=O)c3cc(-c4cccs4)nc4ccccc34)sc2c1	37*	.	35	0	-35	0	34*	0	BODIPY interf DR=>122
CCOC(=O)C(NC(=O)Nc1ccc(Cl)cn1)(Oc1ccc(F)cc1)C(F)(F)F (configuration not stated)	25*	0	0	0	0	-8	-1	-8

Source: PubChem
